Laboratory results published in ChEMBL document CHEMBL1153580, “Synthesis and pharmacological investigation of 3-(substituted 1-phenylethanone)-4-(substituted phenyl)-1, 2, 3, 4-tetrahydropyrimidine-5-carboxylates” (Eur J Med Chem, 2009).

Experiments:
Rattus norvegicus [1] = test: Antihypertensive activity in Norwegian albino rat assessed as inhibition of DOCA salt-induced diastolic blood pressure at 10 mg/kg, po after 15 mins by invasive carotid artery cannulation method; type: functional; details: 0.25 h
How it was run: (§1)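 Male rats (200–250 g), uninephrectomized and given DOCA s.c. (30–50 mg/kg/week) with 1% NaCl drinking water. Anesthetized with pentobarbital (35 mg/kg i.p.); left carotid artery cannulated and exteriorized. After recovery and a baseline reading, compound given orally by feeding needle. Diastolic pressure recorded via transducer at 15, 30, 60, 120 and 180 min. Mean ± S.E.M.; repeated-measures ANOVA.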

Rattus norvegicus [2] = test: Antihypertensive activity in Norwegian albino rat assessed as inhibition of DOCA salt-induced systolic blood pressure at 10 mg/kg, po after 240 mins by non-invasive tail-cuff method; type: functional; details: Artery, 4 h
How it was run: (§2)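 Male rats (200–250 g), uninephrectomized under pentobarbital (50 mg/kg i.p.); one week later DOCA s.c. 30–50 mg/kg/week, with 1% w/v NaCl in drinking water. Groups of six, trained in restrainer, tail warmed at 33–34 °C. Compound in 0.5% CMC, 10 mg/kg orally. Systolic pressure read by tail-cuff before dosing and from 1 h after; three readings averaged. ANOVA.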

Rattus norvegicus [3] = test: Antihypertensive activity in Norwegian albino rat assessed as inhibition of DOCA salt-induced diastolic blood pressure at 10 mg/kg, po after 240 mins by invasive carotid artery cannulation method; type: functional; details: 4 h
Rattus norvegicus [4] = test: Antihypertensive activity in Norwegian albino rat assessed as inhibition of DOCA salt-induced systolic blood pressure at 10 mg/kg, po after 360 mins by non-invasive tail-cuff method; type: functional; details: Artery, 6 h; how it was run: as §2
Rattus norvegicus [5] = test: Antiinflammatory activity in Norwegian albino rat assessed as inhibition of carrageenan-induced paw edema at 100 mg/kg, po after administered 60 mins prior to carrageenan-challenge measured after 3 hrs; type: functional
How it was run: (§3)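 Compound given orally as 100 mg/kg suspension in 0.5% CMC. 60 min later, carrageenan injected sub-plantar into the left hind paw. Paw volume measured within 30 s of injection, then at 1–5 h. % inhibition = [1−(Dt/Dc)]×100, where Dt and Dc are mean relative paw-volume changes in test and control. ANOVA.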

Rattus norvegicus [6] = test: Antihypertensive activity in Norwegian albino rat assessed as inhibition of DOCA salt-induced systolic blood pressure at 10 mg/kg, po after 480 mins by non-invasive tail-cuff method; type: functional; details: Artery, 8 h; how it was run: as §2
Rattus norvegicus [7] = test: Antihypertensive activity in Norwegian albino rat assessed as inhibition of DOCA salt-induced diastolic blood pressure at 10 mg/kg, po after 120 mins by invasive carotid artery cannulation method; type: functional; details: 2 h; how it was run: as §1
Rattus norvegicus [8] = test: Gastrointestinal toxicity in albino rat assessed as ulcerogenic index at 50 mg/kg, po; type: organism-based; parameters: dose 50 mg/kg, route oral; details: in vivo
How it was run: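 Albino rats (150–200 g), six per group, food but not water withheld 24 h. Compound given p.o. at 50 mg/kg; controls received 1% methyl cellulose. Rats fed 17 h, then killed; stomach opened along greater curvature and examined under 4× magnifier. Lesions scored as large (>2 mm), small (1–2 mm) or punctiform (<1 mm). Severity index = treated mean score minus control mean score.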

Rattus norvegicus [9] = test: Antihypertensive activity in Norwegian albino rat assessed as inhibition of DOCA salt-induced systolic blood pressure at 10 mg/kg, po after 420 mins by non-invasive tail-cuff method; type: functional; details: Artery, 7 h; how it was run: as §2
Rattus norvegicus [10] = test: Antiinflammatory activity in Norwegian albino rat assessed as inhibition of carrageenan-induced paw edema at 100 mg/kg, po after administered 60 mins prior to carrageenan-challenge measured after 5 hrs; type: functional; how it was run: as §3
Rattus norvegicus [11] = test: Antihypertensive activity in Norwegian albino rat assessed as inhibition of DOCA salt-induced systolic blood pressure at 10 mg/kg, po after 30 mins by non-invasive tail-cuff method; type: functional; details: Artery, 0.5 h
Rattus norvegicus [12] = test: Antihypertensive activity in Norwegian albino rat assessed as inhibition of DOCA salt-induced systolic blood pressure at 10 mg/kg, po after 180 mins by non-invasive tail-cuff method; type: functional; details: Artery, 3 h; how it was run: as §2
Rattus norvegicus [13] = test: Antihypertensive activity in Norwegian albino rat assessed as inhibition of DOCA salt-induced diastolic blood pressure at 10 mg/kg, po after 30 mins by invasive carotid artery cannulation method; type: functional; details: 0.5 h; how it was run: as §1
Rattus norvegicus [14] = test: Antihypertensive activity in Norwegian albino rat assessed as inhibition of DOCA salt-induced diastolic blood pressure at 10 mg/kg, po after 180 mins by invasive carotid artery cannulation method; type: functional; details: 3 h; how it was run: as §1
Rattus norvegicus [15] = test: Antihypertensive activity in Norwegian albino rat assessed as inhibition of DOCA salt-induced systolic blood pressure at 10 mg/kg, po after 120 mins by non-invasive tail-cuff method; type: functional; details: Artery, 2 h; how it was run: as §2
Rattus norvegicus [16] = test: Antiinflammatory activity in Norwegian albino rat assessed as inhibition of carrageenan-induced paw edema at 100 mg/kg, po after administered 60 mins prior to carrageenan-challenge measured after 1 hr; type: functional; how it was run: as §3
Rattus norvegicus [17] = test: Antihypertensive activity in Norwegian albino rat assessed as inhibition of DOCA salt-induced systolic blood pressure at 10 mg/kg, po after 60 mins by non-invasive tail-cuff method; type: functional; details: Artery, 1 h; how it was run: as §2
Mus musculus = test: Analgesic activity against acetic acid-induced writhing in Swiss albino mouse assessed as protection at 20 mg/kg, po; type: functional
How it was run: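 Swiss albino mice (25–30 g), six per group, habituated 30 min individually in the test cage. Compound in 1% CMC given p.o. at 20 mg/kg. 1 h later, acetic acid injected i.p.; writhes (arching of back, body elongation, hind-limb extension) counted 5–15 min after injection. % inhibition = (n−n′)/n×100, where n and n′ are mean writhes in control and test.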

Rattus norvegicus [18] = test: Antihypertensive activity in Norwegian albino rat assessed as inhibition of DOCA salt-induced systolic blood pressure at 10 mg/kg, po after 300 mins by non-invasive tail-cuff method; type: functional; details: Artery, 5 h; how it was run: as §2
Rattus norvegicus [19] = test: Antihypertensive activity in Norwegian albino rat assessed as inhibition of DOCA salt-induced diastolic blood pressure at 10 mg/kg, po after 60 mins by invasive carotid artery cannulation method; type: functional; details: 1 h; how it was run: as §1
Rattus norvegicus [20] = test: Antihypertensive activity in Norwegian albino rat assessed as inhibition of DOCA salt-induced systolic blood pressure at 10 mg/kg, po after 15 mins by non-invasive tail-cuff method; type: functional; details: Artery, 0.25 h

Row | Compound | inhibition in vivo at 10 mg/kg (Rattus norvegicus [1]) [%] | inhibition in vivo at 10 mg/kg (Rattus norvegicus [2]) [%] | inhibition in vivo at 10 mg/kg (Rattus norvegicus [3]) [%] | inhibition in vivo at 10 mg/kg (Rattus norvegicus [4]) [%] | inhibition in vivo at 100 mg/kg (Rattus norvegicus [5]) [%] | inhibition in vivo at 10 mg/kg (Rattus norvegicus [6]) [%] | inhibition in vivo at 10 mg/kg (Rattus norvegicus [7]) [%] | UI (Rattus norvegicus [8]) | inhibition in vivo at 10 mg/kg (Rattus norvegicus [9]) [%] | inhibition in vivo at 100 mg/kg (Rattus norvegicus [10]) [%] | inhibition in vivo at 10 mg/kg (Rattus norvegicus [11]) [%] | inhibition in vivo at 10 mg/kg (Rattus norvegicus [12]) [%] | inhibition in vivo at 10 mg/kg (Rattus norvegicus [13]) [%] | inhibition in vivo at 10 mg/kg (Rattus norvegicus [14]) [%] | inhibition in vivo at 10 mg/kg (Rattus norvegicus [15]) [%] | inhibition in vivo at 100 mg/kg (Rattus norvegicus [16]) [%] | inhibition in vivo at 10 mg/kg (Rattus norvegicus [17]) [%] | inhibition in vivo at 10 mg/kg (Rattus norvegicus [18]) [%] | inhibition in vivo at 10 mg/kg (Rattus norvegicus [19]) [%] | inhibition in vivo at 10 mg/kg (Rattus norvegicus [20]) [%] | also measured
1 | CCOC(=O)C1=C(C)NC(OC)N(CC(=O)c2ccc(Cl)cc2)C1c1ccccc1 (centres undefined) | 2.35 | 36.7 | 47.8 | 41.5 | 38.4 | 46.5 | 30.1 | 0.45 | 45 | 42 | 6.49 | 28 | 9.99 | 37.8 | 20.5 | 36.6 | 13.8 | 38.2 | 23 | 0.7 | Activity (Mus musculus): 41.66%
2 | CCOC(=O)C1=C(C)NC(OC)N(CC(=O)c2ccc(OC)cc2)C1c1ccccc1 (centres undefined) | 1.84 | 36.8 | 47.8 | 41.6 | 38.4 | 46.5 | 30.1 | 0.74 | 45.1 | 42.6 | 6.49 | 28 | 8.97 | 37.8 | 20.5 | 37.1 | 13.8 | 38.3 | 23.5 | 1 | Activity (Mus musculus): 45.8%
3 | CCOC(=O)C1=C(C)NC(OC)N(CC(=O)c2ccc(OC)cc2)C1c1ccc(C)cc1 (centres undefined) | 3.12 | 36.9 | 47.9 | 42 | 39.8 | 46.3 | 30 | 0.56 | 44 | 42 | 11.1 | 28.1 | 11.5 | 37.6 | 24 | 38.8 | 14.7 | 39.6 | 22.5 | 1.82 | Activity (Mus musculus): 43.33%
4 | CCOC(=O)C1=C(C)NC(OC)N(CC(=O)c2ccccc2)C1c1ccc(C)cc1 (centres undefined) | 2.2 | 36.8 | 48.7 | 42 | 37.9 | 45.5 | 30.6 |  | 44 | 38.9 | 1.87 | 28 | 9.79 | 35.5 | 17.4 | 37.8 | 13.7 | 38.3 | 23.1 | 0.59 | 
5 | CCOC(=O)C1=C(C)NC(OC)N(CC(=O)c2ccc(Cl)cc2)C1c1ccc(OC)cc1 (centres undefined) | 1.79 | 36 | 47.7 | 42.9 | 39.5 | 51.9 | 30.1 | 0.45 | 49.4 | 42 | 6.58 | 28 | 10.1 | 37.9 | 23.8 | 37.8 | 18.2 | 41.4 | 23.5 | 1.57 | Activity (Mus musculus): 49.56%
6 | COC(=O)C1=C(C)NC(C)=C(C(=O)OC)C1c1ccccc1[N+](=O)[O-] [NIFEDIPINE] | 2.51 | 35.5 | 48.4 | 44.5 |  | 46.6 | 30.8 |  | 45.5 |  | 4.44 | 25 | 11.7 | 39.4 | 19.7 |  | 12.9 | 44.2 | 23.6 | 1.29 | 
